Results gathered from unrelated publications.
Protocols differ between the studies behind these lines.
Cell line: K562

Compound	observed	mode	technique	time	notes	IC50 [nM]
O=C1CCCCC1C1C2C=CC=CC1C(CCN1C(=O)c3ccccc3C1=O)=C2 (centres unmarked)	cell growth or viability		flow cytometry			11
C[C@H](O)C(=O)CCCCCCC(=O)Nc1cccc(-c2cn(-c3ccccc3)nn2)c1	cell growth or viability		thymidine uptake			7120
CN1c2ccccc2C(=O)N2[C@H](C(=O)Nc3ccc(/C=C/C(=O)NO)cc3)Cc3c([nH]c4ccccc34)[C@@H]12	cell growth or viability					1000
CCCON(Cc1ccc(C(=O)NO)cc1)C(=O)Nc1ccc(N(C)C)cc1	cell growth or viability		ATP luminescence	72 h		7680
CC(=O)O[C@@H]1OC=C2[C@@H](OC(C)=O)C[C@H]3[C@]4(C)CC[C@H]5C(C)(C)CCC[C@]5(C)[C@H]4C[C@@H](O)[C@]3(C)[C@H]21	NF-κB activity	inhibitor	luciferase		TNF-stimulated	6000
CC(C)(C)SCCCC1=CC2C=CC=CC1C2C1CCCCC1=O (centres unmarked)	cell growth or viability		flow cytometry			28
Cc1cc(NCCCCCCCNc2cc(C)nc3cc(N)ccc23)c2ccc(N)cc2n1	cell growth or viability		XTT	96 h		13000
O=C1NC(=NCc2cccs2)S/C1=C\c1ccc2ncccc2c1	cell growth or viability					> 10000
COC(=O)Nc1nc2ccc(Oc3ccc(NC(=O)Nc4cc(C(F)(F)F)ccc4F)cc3)cc2s1	cell growth or viability		XTT	72 h		81
CCCCc1ccc2[nH]c(NC(=O)OC)nc2c1	cell growth or viability		CCK-8	72 h		61.2
N#CCCCC1=CC2C=CC=CC1C2C1CCCCC1=O (centres unmarked)	cell growth or viability		flow cytometry			31
COc1cc(C=NNc2ncnc3c2cnn3-c2ccccc2)ccc1O	cell growth or viability		XTT	72 h		3240
CCCCCC/C=C1\CC2C=CC=CC1C2C1CCCCC1=O (centres unmarked)	cell growth or viability		flow cytometry			17
N[C@@H](CC(=O)N1CCN(C(c2ccc(F)cc2)c2ccc(F)cc2)CC1)C(=O)N1Cc2ccccc2C1	cell growth or viability		ATP luminescence	48 h		40800
CC(C)C[C@H](NC(=O)[C@H](Cc1ccccc1)NC(=O)c1cnccn1)B(O)O	cell growth or viability		ATP luminescence			5.6
O=C1CCCCC1C1C2C=CC=CC1C(CCCCOC1CCCCO1)=C2 (centres unmarked)	cell growth or viability		flow cytometry			27
CCCCN(Cc1ccc(C(=O)NO)cc1)C(=O)Nc1ccccc1	cell growth or viability		ATP luminescence	72 h		2260
